Data published in ChEMBL document CHEMBL4765431, “Novel phthalide derivatives: Synthesis and anti-inflammatory activity in vitro and in vivo” (Eur J Med Chem, 2020).
The source made the active and inactive calls. The rule behind the calls is not given here.

Legend:
RAW264.7 [1] = test: Antiinflammatory activity in mouse RAW264.7 cells assessed as inhibition of LPS-induced nitric oxide production at 10 uM preincubated for 1 hr followed by LPS stimulation and measured after 24 hrs by Griess reagent-based assay relative to control; type: functional; conditions: time 25 hrs
Summary of the method: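 RAW264.7 cells (7 × 10^4/well, used 24 h after seeding) in DMEM with 10% heat-inactivated FBS, 37 °C, 5% CO2. Pretreated 1 h with compound (10 µM screen; 0.625–10 µM dose series), then LPS 0.5 µg/mL for 24 h. Supernatant mixed 1:1 with Griess reagent, 15 min at room temperature, absorbance read at […].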

RAW264.7 [2] = test: Cytotoxicity against mouse RAW264.7 cells assessed as reduction in cell viability incubated for 24 hrs in absence of LPS by MTT assay; type: cell-based; conditions: RAW264.7, 24 h
RAW264.7 [3] = test: Cytotoxicity against mouse RAW264.7 cells assessed as reduction in cell viability incubated for 24 hrs in presence of LPS by MTT assay; type: cell-based; conditions: RAW264.7, 24 h
RAW264.7 [4] = test: Antiinflammatory activity in mouse RAW264.7 cells assessed as inhibition of LPS-induced nitric oxide production preincubated for 1 hr followed by LPS stimulation and measured after 24 hrs by Griess reagent-based assay; type: functional, cell-based
RAW264.7 [5] = test: Cytotoxicity against mouse RAW264.7 cells assessed as reduction in cell viability at 20 uM incubated for 24 hrs by MTT assay; type: cell-based; conditions: raw264.7, 24 h
Summary of the method: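 RAW264.7 cells (1 × 10^4/well, used 24 h after seeding) exposed to 20 µM for 24 h. MTT (5 mg/mL stock) added for 4 h, supernatant removed, crystals dissolved in DMSO with 10–15 min shaking, absorbance at 492 nm.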

Rattus norvegicus [6] = test: Antiarthritic activity in Sprague-Dawley rat model of CFA-induced arthritis assessed as intact joint cavity at 60 mg/kg, ig administered daily for 28 days starting from 14 days post-immunization and measured every 3 days by H and E staining based histopathological analysis; type: functional, organism-based; conditions: time 28.0 day
Rattus norvegicus [7] = test: Antiarthritic activity in Sprague-Dawley rat model of arthritis assessed as decrease in CFA-induced synovial hyperplasia at 60 mg/kg, ig administered daily for 28 days starting from 14 days post-immunization and measured every 3 days by H and E staining based histopathological analysis; type: functional, organism-based; conditions: time 28.0 day

SMILES	inhibition at 10 µM (RAW264.7 [1]) [%]	IC50 (RAW264.7 [2]) [µM]	IC50 (RAW264.7 [3]) [µM]	IC50 (RAW264.7 [4]) [µM]	Activity (RAW264.7 [5])	Activity (Rattus norvegicus [6])	Activity (Rattus norvegicus [7])
COc1cc(OC)c2c(c1)/C(=C/c1ccc(OCc3ccc(F)cc3)cc1)OC2=O	48.2	> 40	> 40	> 10	Non-Toxic	–	–
COc1cc(OC)c2c(c1)C(C(O)c1ccc(OCc3ccc(C)cc3)cc1)OC2=O (stereo unspecified)	82.1	> 40	> 40	3.12	Non-Toxic	–	–
COc1cc(OC)c2c(c1)C(C(O)c1ccc(OCc3ccc(Br)cc3)cc1)OC2=O (stereo unspecified)	68.1	> 40	> 40	6.53	Non-Toxic	–	–
COc1cc(OC)c2c(c1)C(C(O)c1ccc(OCc3ccccc3)cc1)OC2=O (stereo unspecified)	41.2	> 40	> 40	> 10	Non-Toxic	–	–
COc1ccc2c(c1)c(CC(=O)O)c(C)n2C(=O)c1ccc(Cl)cc1 [INDOMETHACIN]	61.6	> 40	> 40	> 10	–	–	–
COc1ccc(C(O)C2OC(=O)c3c(OC)cc(OC)cc32)cc1 (stereo unspecified)	38.7	> 40	> 40	> 10	Non-Toxic	–	–
COc1ccc(/C=C2\OC(=O)c3c(OC)cc(OC)cc32)cc1	36.3	> 40	> 40	> 10	Non-Toxic	–	–
COCCCCOc1ccc(C(O)C2OC(=O)c3c(OC)cc(OC)cc32)cc1 (stereo unspecified)	50.3	> 40	> 40	8.21	Non-Toxic	–	–
CCOc1ccc(C(O)C2OC(=O)c3c(OC)cc(OC)cc32)cc1 (stereo unspecified)	43.2	> 40	> 40	> 10	Non-Toxic	–	–
O=C1OC(Cc2nc(-c3ccccc3)no2)c2ccccc21 (stereo unspecified)	13	> 40	> 40	> 10	Non-Toxic	–	–
COc1cc(OC)c2c(c1)C(C(O)c1ccc(OCCOc3ccccc3)cc1)OC2=O (stereo unspecified)	41.2	> 40	> 40	> 10	Non-Toxic	–	–
COc1cc(OC)c2c(c1)C(C(O)c1ccc(OCC3CCCCC3)cc1)OC2=O (stereo unspecified)	27.4	> 40	> 40	> 10	Non-Toxic	–	–
CCCOc1ccc(C(O)C2OC(=O)c3c(OC)cc(OC)cc32)cc1 (stereo unspecified)	53.2	> 40	> 40	9.26	Non-Toxic	–	–
Cc1noc(CC2OC(=O)c3ccccc32)n1 (stereo unspecified)	24.3	> 40	> 40	> 10	Non-Toxic	–	–
COC1=C[C@@H]2[C@@H]3Cc4ccc(OC)c(O)c4[C@]2(CCN3C)CC1=O	–	–	–	–	–	Active	Active
COc1cc(OC)c2c(c1)C(C(O)c1ccc(OCc3ccc(OC(F)(F)F)cc3)cc1)OC2=O (stereo unspecified)	62.8	> 40	> 40	8.14	Non-Toxic	–	–

SMILES	inhibition at 10 µM (RAW264.7 [1]) [%]	IC50 (RAW264.7 [2]) [µM]	IC50 (RAW264.7 [3]) [µM]	IC50 (RAW264.7 [4]) [µM]	Activity (RAW264.7 [5])	Activity (Rattus norvegicus [6])	Activity (Rattus norvegicus [7])
COc1cc(OC)c2c(c1)/C(=C/c1ccc(OCc3ccccc3)cc1)OC2=O	44.3	> 40	> 40	> 10	Non-Toxic	–	–
O=C1OC(Cc2nc(-c3ccc(-c4ccccc4)cc3)no2)c2ccccc21 (stereo unspecified)	25.2	> 40	> 40	> 10	Non-Toxic	–	–
CCCCCCOc1ccc(C(O)C2OC(=O)c3c(OC)cc(OC)cc32)cc1 (stereo unspecified)	62.2	> 40	> 40	5.36	Non-Toxic	–	–
C=CCCOc1ccc(C(O)C2OC(=O)c3c(OC)cc(OC)cc32)cc1 (stereo unspecified)	87.2	> 40	> 40	1.33	Non-Toxic	–	–
O=C1OC(Cc2nc(Cc3ccccc3)no2)c2ccccc21 (stereo unspecified)	25.1	> 40	> 40	> 10	Non-Toxic	–	–
CCOCCOc1ccc(C(O)C2OC(=O)c3c(OC)cc(OC)cc32)cc1 (stereo unspecified)	42.9	> 40	> 40	> 10	Non-Toxic	–	–
COc1cc(OC)c2c(c1)C(C(O)c1ccc(OCc3ccc(OC(F)F)cc3)cc1)OC2=O (stereo unspecified)	67.6	> 40	> 40	5.03	Non-Toxic	–	–
COCCCOc1ccc(C(O)C2OC(=O)c3c(OC)cc(OC)cc32)cc1 (stereo unspecified)	89.5	> 40	> 40	1.26	Non-Toxic	–	–
CCCCOc1ccc(C(O)C2OC(=O)c3c(OC)cc(OC)cc32)cc1 (stereo unspecified)	83.7	> 40	> 40	1.8	Non-Toxic	–	–
COc1cc(OC)c2c(c1)C(C(O)c1ccc(OCC(C)C)cc1)OC2=O (stereo unspecified)	48.6	> 40	> 40	> 10	Non-Toxic	–	–
COc1cc(OC)c2c(c1)C(C(O)c1ccc(OCc3ccc(Cl)cc3)cc1)OC2=O (stereo unspecified)	75.1	> 40	> 40	4.32	Non-Toxic	–	–
COc1cc(OC)c2c(c1)C(C(O)c1ccc(O)cc1)OC2=O (stereo unspecified)	46.1	> 40	> 40	> 10	Non-Toxic	–	–
O=C1OC(Cc2nc(-c3ccc(Oc4ccccc4)cc3)no2)c2ccccc21 (stereo unspecified)	10	> 40	> 40	> 10	Non-Toxic	–	–
COc1cc(OC)c2c(c1)C(C(O)c1ccc(OCc3ccc(C#N)cc3)cc1)OC2=O (stereo unspecified)	60.8	> 40	> 40	7.36	Non-Toxic	–	–
COCCOc1ccc(C(O)C2OC(=O)c3c(OC)cc(OC)cc32)cc1 (stereo unspecified)	41.4	> 40	> 40	> 10	Non-Toxic	–	–
